In ChEMBL document CHEMBL1154881, “Synthesis and antimicrobial activities of novel 1,5-diaryl pyrazoles” (2010):
Converted amounts (≈) assume the structure as drawn.

Columns and labels:
Klebsiella pneumoniae [1] = assay: Antibacterial activity against Klebsiella pneumoniae after 24 hrs by […]
Staphylococcus aureus [2] = assay: Antibacterial activity against Staphylococcus aureus ATTC 25923 after 24 hrs by disk diffusion method; assay type: functional
How it was run: (§1)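 Disc diffusion, each concentration tested in triplicate on nutrient agar seeded separately with fresh bacteria. Incubation 37 °C, 24 h. Solvent and growth controls included. Zones of inhibition recorded. The K. pneumoniae strain was recultured.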

Escherichia coli [3] = assay: Antibacterial activity against Escherichia coli ATTC 25922 after 24 hrs by disk diffusion method; assay type: functional
How it was run: as §1

Escherichia coli [4] = assay: Antibacterial activity against Escherichia coli ATTC 25922 after 24 hrs by broth dilution method; assay type: functional; conditions: ATTC 25922, 24 h
Staphylococcus aureus [5] = assay: Antibacterial activity against Staphylococcus aureus ATTC 25923 after 24 hrs by broth dilution method; assay type: functional; conditions: ATTC 25923, 24 h
Pseudomonas aeruginosa [6] = assay: Antibacterial activity against Pseudomonas aeruginosa ATTC 27853 after 24 hrs by disk diffusion method; assay type: functional
How it was run: as §1

Pseudomonas aeruginosa [7] = assay: Antibacterial activity against Pseudomonas aeruginosa ATTC 27853 after 24 hrs by broth dilution method; assay type: functional; conditions: ATTC 27853, 24 h
Klebsiella pneumoniae [8] = assay: Antibacterial activity against Klebsiella pneumoniae after 24 hrs by disk diffusion method; assay type: functional
How it was run: as §1

[9] = system: Trichophyton mentagrophytes; assay: Antifungal activity against Trichophyton mentagrophytes at 10 to 50 ug/ml after 3 to 4 days; assay type: functional
Talaromyces marneffei [10] = assay: Antifungal activity against Penicillium marneffei at 10 to 50 ug/ml after 3 to 4 days; assay type: functional
Talaromyces marneffei [11] = assay: Antifungal activity against Penicillium marneffei after 3 to 4 days by serial plate dilution method; assay type: functional
How it was run: (§2)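 Sabouraud's agar (peptone 1 g, D-glucose 4 g, agar 2 g per 100 ml water, pH 5.7) plates were lawned with spore suspension (a loopful in 3 ml normal saline) and dried 1 h at 37 °C. Wells were punched and filled with compound in DMSO at 10–50 mg/ml, with a DMSO control. Plates in triplicate, 37 °C for 3–4 days.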

Aspergillus flavus = assay: Antifungal activity against Aspergillus flavus NCIM 524 after 3 to 4 days by serial plate dilution method; assay type: functional
How it was run: as §2

[12] = system: Trichophyton mentagrophytes; assay: Antifungal activity against Trichophyton mentagrophytes after 3 to 4 days by serial plate dilution method; assay type: functional
How it was run: as §2

Aspergillus fumigatus = assay: Antifungal activity against Aspergillus fumigatus NCIM 902 after 3 to 4 days by serial plate dilution method; assay type: functional
How it was run: as §2

Klebsiella pneumoniae [13] = assay: Antibacterial activity against Klebsiella pneumoniae after 24 hrs by broth dilution method; assay type: functional

Row | SMILES | MIC (Klebsiella pneumoniae [1]) [µg/mL] | inhibition zone (IZ) (Staphylococcus aureus [2]) [mm] | inhibition zone (IZ) (Escherichia coli [3]) [mm] | MIC (Escherichia coli [4]) [µg/mL] | MIC (Staphylococcus aureus [5]) [µg/mL] | inhibition zone (IZ) (Pseudomonas aeruginosa [6]) [mm] | MIC (Pseudomonas aeruginosa [7]) [µg/mL] | inhibition zone (IZ) (Klebsiella pneumoniae [8]) [mm] | MIC [9] [µg/mL] | MIC (Talaromyces marneffei [10]) [µg/mL] | inhibition zone (IZ) (Talaromyces marneffei [11]) [mm] | inhibition zone (IZ) (Aspergillus flavus) [mm] | inhibition zone (IZ) [12] [mm] | inhibition zone (IZ) (Aspergillus fumigatus) [mm] | MIC (Klebsiella pneumoniae [13]) [µg/mL]
1 | O=C(O)c1cn(C2CC2)c2cc(N3CCNCC3)c(F)cc2c1=O [CIPROFLOXACIN] | 6.25 (≈ 18.9 µM) | 23 | 32 | 6.25 (≈ 18.9 µM) | 6.25 (≈ 18.9 µM) | 28 | 6.25 (≈ 18.9 µM) | 24 | – | – | – | – | – | – | –
2 | O=C1CCN(C(=O)c2cc(-c3ccc(Cl)cc3)n(-c3ccc(F)cc3)n2)CC1 | 12.5 (≈ 31.4 µM) | 24 | 27 | 12.5 (≈ 31.4 µM) | 12.5 (≈ 31.4 µM) | 18 | 12.5 (≈ 31.4 µM) | 25 | 50 (≈ 126 µM) | 12.5 (≈ 31.4 µM) | 29 | 18 | 24 | 26 | –
3 | O=C(c1cc(-c2ccc(Cl)cc2)n(-c2ccc(F)cc2)n1)N1CCNCC1 | 12.5 (≈ 32.5 µM) | <10 | <10 | – | – | 19 | 50 (≈ 130 µM) | 19 | 50 (≈ 130 µM) | – | <10 | 25 | 19 | 23 | –
4 | N#Cc1ccc(-c2csc(-c3cc(-c4ccc(Cl)cc4)n(-c4ccc(F)cc4)n3)n2)cc1 | – | 19 | 20 | 12.5 (≈ 27.4 µM) | 12.5 (≈ 27.4 µM) | 19 | 50 (≈ 109 µM) | 17 | 12.5 (≈ 27.4 µM) | 12.5 (≈ 27.4 µM) | 22 | <10 | 22 | <10 | –
5 | CS(=O)(=O)OC1CCN(C(=O)c2cc(-c3ccc(Cl)cc3)n(-c3ccc(F)cc3)n2)CC1 | 12.5 (≈ 26.2 µM) | 26 | 28 | 12.5 (≈ 26.2 µM) | 12.5 (≈ 26.2 µM) | 21 | 50 (≈ 105 µM) | 23 | 12.5 (≈ 26.2 µM) | 12.5 (≈ 26.2 µM) | 29 | 31 | 28 | 25 | –
6 | C#CCN1CCN(C(=O)c2cc(-c3ccc(Cl)cc3)n(-c3ccc(F)cc3)n2)CC1 | – | 18 | 18 | 50 (≈ 118 µM) | 12.5 (≈ 29.6 µM) | <10 | – | 17 | – | – | 18 | <10 | <10 | 19 | 50 (≈ 118 µM)
7 | CCOC(=O)c1sc(-c2cc(-c3ccc(Cl)cc3)n(-c3ccc(F)cc3)n2)nc1C | – | 16 | 18 | 12.5 (≈ 28.3 µM) | 12.5 (≈ 28.3 µM) | 19 | – | 19 | 12.5 (≈ 28.3 µM) | 12.5 (≈ 28.3 µM) | 19 | 22 | 20 | 18 | 50 (≈ 113 µM)
